Assay results as given in ChEMBL document CHEMBL3804806, “Synthesis of (Z)-1-(1,3-diphenyl-1H-pyrazol-4-yl)-3-(phenylamino)prop-2-en-1-one derivatives as potential anticancer and apoptosis inducing agents” (Eur J Med Chem, 2016).
Calls of active or inactive are those of the source. No cut-off for these calls is given here.

Tests used:
HT-29 = assay: Antiproliferative activity against human HT-29 cells after 48 hrs by MTT assay; type: functional, cell-based; details: HT-29, 48 h
In short: (§1)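 Cells seeded at 3,000-5,000/well by doubling time and grown 24 h (37 °C, 5% CO2). HT-29/U87MG kept in DMEM + 10% FBS; A549/PC-3/HaCaT in RPMI-1640 + 10% FBS. Compounds for 48 h, then MTT 4 h, formazan dissolved in DMSO, A570 minus A630. % inhibition vs DMSO-treated cells; IC50 by probit. Three independent experiments in quadruplicate; mean ± SD.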

[1] = Antiproliferative activity against human U87MG cells after 48 hrs by MTT assay; type: functional, cell-based, U-87MG ATCC; details: U-87 MG; in short: as §1
[2] = Antiproliferative activity against human PC3 cells after 48 hrs by MTT assay; type: functional, cell-based; details: PC-3, 48 h; in short: as §1
HaCaT = assay: Antiproliferative activity against human HaCaT cells after 48 hrs by MTT assay; type: cell-based; in short: as §1
A549 [3] = assay: Antiproliferative activity against human A549 cells after 48 hrs by MTT assay; type: functional, cell-based; details: A549, 48 h; in short: as §1
A549 [4] = assay: Induction of apoptosis in human A549 cells assessed as loss in mitochondrial membrane potential at antiproliferative IC50 after 24 hrs by rhodamine 123 staining based spectrofluorometry relative to control; type: functional
In short: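 A549 cells plated at 5×10^5 cells/mL, adhered overnight, then 24 h at IC50. Harvested and incubated with rhodamine-123 (10 µg/mL) in PBS 30 min at room temp, washed. Fluorescence read by spectrofluorometer, ex 480/em 530 nm, vs untreated cells. Mean ± SD of three independent experiments, each in triplicate.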

A549 [5] = assay: Anti-migratory activity in human A549 cells assessed as disruption of actin fibre assembly after 12 hrs by rhodamine phalloidin/Hoechst 33242 staining based confocal microscopic analysis; type: functional, cell-based
In short: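 A549 cells (1x10⁶/well) grown on coverslips 24 h, then exposed to compounds 12 h. Washed, fixed in 4% paraformaldehyde in PBS, stained with rhodamine-phalloidin (F-actin) and Hoechst 33242 (nuclei), mounted in anti-fade. Examined by confocal microscopy, 20X objective.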

[6] = Selectivity ratio of IC50 for human HaCaT cells to IC50 for human A549 cells; type: ADME, cell-based; details: HaCaT cells versus A549 cells, read-out: Ratio IC50
In short: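 Ratio built from MTT IC50s: 48 h exposure, absorbance 570 minus 630 nm, inhibition relative to DMSO vehicle, probit-fitted IC50 for HaCaT keratinocytes and A549 cells. Three independent experiments, quadruplicate wells.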

A549 [7] = assay: Anti-migratory activity in human A549 cells at antiproliferative IC50 after 24 to 48 hrs by wound healing assay; type: functional, cell-based
A549 [8] = assay: Induction of apoptosis in human A549 cells assessed as nuclear fragmentation at antiproliferative IC50 after 24 hrs by Hoechst 33242 staining based confocal microscopic analysis; type: functional, cell-based
In short: (§2)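 A549 cells (1x10⁶/well) on coverslips exposed 24 h at IC50, then fixed in 4% paraformaldehyde 10 min at 4 °C. Stained with Hoechst 33242 (5 μg/mL) 20 min at room temp. Nuclear morphology examined by confocal microscopy, excitation 350/emission 460 nm, 20X.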

A549 [9] = assay: Cell cycle arrest in human A549 cells assessed as accumulation at G2/M phase at antiproliferative IC50 after 24 hrs by propidium iodide staining based flow cytometry (reference value: 27.2%); type: functional
A549 [10] = assay: Induction of apoptosis in human A549 cells assessed as intracellular ROS level at antiproliferative IC50 after 24 hrs by DCFDA staining based fluorescence microscopic analysis relative to control; type: functional
A549 [11] = assay: Induction of apoptosis in human A549 cells assessed as chromatin condensation at antiproliferative IC50 after 24 hrs by Hoechst 33242 staining based confocal microscopic analysis; type: functional, cell-based; in short: as §2

SMILES | IC50 (HT-29) [µM] | IC50 [1] [µM] | IC50 [2] [µM] | IC50 (HaCaT) [µM] | IC50 (A549 [3]) [µM] | Activity (A549 [4]) [%] | Activity (A549 [5]) | selectivity ratio [6] | Activity (A549 [7]) | Activity (A549 [8]) | Activity (A549 [9]) [%] | fold change (FC) (A549 [10]) | Activity (A549 [11])
COc1cc(N/C=C\C(=O)c2cn(-c3ccccc3)nc2-c2ccccc2)cc(OC)c1OC | 9.8 | 2.35 | 5.93 | 36.2 | 6.34 | – | – | – | – | – | – | – | –
COc1cc(-c2nn(-c3ccccc3)cc2C(=O)/C=C\Nc2ccc(O)cc2)cc(OC)c1OC | 2.5 | 1.8 | 4.6 | 17.6 | 3.16 | – | – | – | – | – | – | – | –
COc1cc(-c2nn(-c3ccccc3)cc2C(=O)/C=C\Nc2ccc(C(F)(F)F)cc2)cc(OC)c1OC | > 50 | > 50 | > 50 | > 50 | > 50 | – | – | – | – | – | – | – | –
O=C(/C=C\Nc1ccc(F)cc1)c1cn(-c2ccccc2)nc1-c1ccc(Cl)cc1 | > 50 | 17.9 | > 50 | > 50 | > 50 | – | – | – | – | – | – | – | –
COc1cc(N/C=C\C(=O)c2cn(-c3ccccc3)nc2-c2ccc(F)cc2)cc(OC)c1OC | 7.77 | 12.6 | 4.89 | 32.8 | 9.35 | – | – | – | – | – | – | – | –
COc1ccc(-c2nn(-c3ccccc3)cc2C(=O)/C=C\Nc2ccc(Cl)cc2)cc1 | 4.76 | 8.86 | 3.89 | 20.9 | 2.97 | – | – | – | – | – | – | – | –
O=c1[nH]cc(F)c(=O)[nH]1 [FLUOROURACIL] | 2.8 | 3.65 | 2.76 | 16.1 | 3.98 | – | – | – | – | – | – | – | –
O=C(/C=C\Nc1ccc(Cl)cc1)c1cn(-c2ccccc2)nc1-c1ccc(Cl)cc1 | 4.65 | 13.1 | 3.89 | 23.4 | 3.67 | – | – | – | – | – | – | – | –
COc1ccc(-c2nn(-c3ccccc3)cc2C(=O)/C=C\Nc2cc(OC)c(OC)c(OC)c2)cc1 | 14.6 | > 50 | 18.9 | > 50 | 11.2 | – | – | – | – | – | – | – | –
O=C(/C=C\Nc1ccc(O)cc1)c1cn(-c2ccccc2)nc1-c1ccc(F)cc1 | 1.9 | 4.7 | 2.6 | 16.3 | 1.5 | 30 | Active | 10 | Active | Active | 41 | 2.1 | Active
COc1ccc(N/C=C\C(=O)c2cn(-c3ccccc3)nc2-c2ccc(F)cc2)cc1 | 3.2 | 2.5 | 4.6 | 19.6 | 8.9 | – | – | – | – | – | – | – | –
O=C(/C=C\Nc1ccc(C(F)(F)F)cc1)c1cn(-c2ccccc2)nc1-c1ccc(Cl)cc1 | > 50 | > 50 | > 50 | > 50 | > 50 | – | – | – | – | – | – | – | –
O=C(/C=C\Nc1ccc(F)cc1)c1cn(-c2ccccc2)nc1-c1ccc(F)cc1 | 6.5 | 18.2 | 7.9 | > 50 | 5.78 | – | – | – | – | – | – | – | –
COc1ccc(-c2nn(-c3ccccc3)cc2C(=O)/C=C\Nc2ccc(O)cc2)cc1 | 2.46 | 3.73 | 1.98 | 34.6 | 2.77 | 43.5 | Active | 10 | Active | Active | 43.1 | 2.1 | Active
O=C(/C=C\Nc1ccc(Cl)cc1)c1cn(-c2ccccc2)nc1-c1ccccc1 | 3.61 | 11.4 | 5.2 | 28.4 | 14.1 | – | – | – | – | – | – | – | –
COc1ccc(N/C=C\C(=O)c2cn(-c3ccccc3)nc2-c2ccccc2)cc1 | 1.56 | > 50 | 6.4 | > 50 | 3.25 | – | – | – | – | – | – | – | –

SMILES | IC50 (HT-29) [µM] | IC50 [1] [µM] | IC50 [2] [µM] | IC50 (HaCaT) [µM] | IC50 (A549 [3]) [µM] | Activity (A549 [4]) [%] | Activity (A549 [5]) | selectivity ratio [6] | Activity (A549 [7]) | Activity (A549 [8]) | Activity (A549 [9]) [%] | fold change (FC) (A549 [10]) | Activity (A549 [11])
O=C(/C=C\Nc1ccc(F)cc1)c1cn(-c2ccccc2)nc1-c1ccccc1 | 6.87 | 10.2 | 7.98 | 34.2 | 4.67 | – | – | – | – | – | – | – | –
O=C(/C=C\Nc1ccc(C(F)(F)F)cc1)c1cn(-c2ccccc2)nc1-c1ccccc1 | > 50 | > 50 | > 50 | > 50 | > 50 | – | – | – | – | – | – | – | –
COc1ccc(N/C=C\C(=O)c2cn(-c3ccccc3)nc2-c2ccc(Cl)cc2)cc1 | 8.93 | 6.89 | 10.7 | 30.8 | 6.46 | – | – | – | – | – | – | – | –
COc1cc(-c2nn(-c3ccccc3)cc2C(=O)/C=C\Nc2ccc(Cl)cc2)cc(OC)c1OC | 7.68 | 3.21 | 11.2 | 30.2 | 8.67 | – | – | – | – | – | – | – | –
COc1ccc(N/C=C\C(=O)c2cn(-c3ccccc3)nc2-c2ccc(OC)cc2)cc1 | 8.76 | > 50 | 13.4 | > 50 | 6.78 | – | – | – | – | – | – | – | –
O=C(/C=C\Nc1ccc(O)cc1)c1cn(-c2ccccc2)nc1-c1ccccc1 | 5 | 4.29 | 3.6 | 44.6 | 3.21 | – | – | – | – | – | – | – | –
O=C(/C=C\Nc1ccc(Cl)cc1)c1cn(-c2ccccc2)nc1-c1ccc(F)cc1 | 4.6 | 8.9 | 3.8 | 21.3 | 6.7 | – | – | – | – | – | – | – | –
COc1cc(-c2nn(-c3ccccc3)cc2C(=O)/C=C\Nc2ccc(F)cc2)cc(OC)c1OC | 12.5 | 4.78 | 7.7 | 25.7 | 15.6 | – | – | – | – | – | – | – | –
COc1cc(N/C=C\C(=O)c2cn(-c3ccccc3)nc2-c2ccc(Cl)cc2)cc(OC)c1OC | 12.7 | 17.8 | 9.98 | 46.6 | 5.64 | – | – | – | – | – | – | – | –
COc1cc(N/C=C\C(=O)c2cn(-c3ccccc3)nc2-c2cc(OC)c(OC)c(OC)c2)cc(OC)c1OC | 8.4 | 5.1 | 14.1 | 20.9 | 7.98 | – | – | – | – | – | – | – | –
COc1ccc(N/C=C\C(=O)c2cn(-c3ccccc3)nc2-c2cc(OC)c(OC)c(OC)c2)cc1 | 5.78 | 12.8 | 9.6 | > 50 | 4.78 | – | – | – | – | – | – | – | –
O=C(/C=C\Nc1ccc(O)cc1)c1cn(-c2ccccc2)nc1-c1ccc(Cl)cc1 | 2.5 | 1.5 | 4.43 | 22.6 | 1.91 | 45.8 | Active | 10 | Active | Active | 49.2 | 2.1 | Active
COc1ccc(-c2nn(-c3ccccc3)cc2C(=O)/C=C\Nc2ccc(C(F)(F)F)cc2)cc1 | 9.87 | > 50 | > 50 | > 50 | > 50 | – | – | – | – | – | – | – | –
COc1ccc(-c2nn(-c3ccccc3)cc2C(=O)/C=C\Nc2ccc(F)cc2)cc1 | 7.65 | 8.91 | 5.73 | 8.91 | 3.98 | – | – | – | – | – | – | – | –
O=C(/C=C\Nc1ccc(C(F)(F)F)cc1)c1cn(-c2ccccc2)nc1-c1ccc(F)cc1 | > 50 | > 50 | > 50 | > 50 | > 50 | – | – | – | – | – | – | – | –
